Assay results reported in ChEMBL document CHEMBL1125497, “Synthesis and anticonvulsant activity of enaminones” (J Med Chem, 1992).

Tests used:
[1] = Antiepileptic activity in male CF1 mice 2 hr after oral administration measured in neurological toxicity (Tox) test at a dose of 50 mg/kg (no. of animals treated /protected); activity value is 0/4; type: functional, Mus musculus
[2] = Antiepileptic activity in male CF1 mice 30 min after administration measured in neurological toxicity (Tox) test at a dose of 300 mg/kg (no. of animals treated /protected); activity value is 3/4; type: functional, Mus musculus
[3] = Antiepileptic activity in male CF1 mice 2 hr after oral administration measured in maximum electroshock seizure(MES) test at a dose of 50 mg/kg (no. of animals treated /protected); activity value is 2/4; type: functional, Mus musculus
Rattus norvegicus [4] = test: Per oral dose (60 mg/Kg) reducing rat corneal kindling 0.5 hr after administration.; type: functional
How it was run: (§1)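 Sprague-Dawley rats (85–95 g initial) were kindled with 4 s, 8 mA corneal stimulations (butacaine anesthesia) to 10 consecutive stage 5 seizures. After a vehicle shock and a 2-day shock-free period, test drug was given ip or po and a single shock applied at time of peak effect. Seizures were scored on a modified Racine 0–5 scale. ED50 is the dose reducing severity by 50% (Litchfield–Wilcoxon).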

Rattus norvegicus [5] = test: Per oral dose (75 mg/Kg) reducing rat corneal kindling 0.5 hr after administration.; type: functional; how it was run: as §1
[6] = Dose showing neurotoxicity in 50% of the at the time of peak neurotoxic effect in CF1 MICE after ip administration.; type: functional; details: Mus musculus
How it was run: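 Phase II quantification in CF1 male mice (ca. 24–34 g), dosing ip or po in 0.5% methylcellulose suspension. ED50 is protection from tonic hind limb extension in MES. TD50 is rotorod neurotoxicity. Both were read at time of peak effect and derived by Litchfield–Wilcoxon with 95% confidence limits.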

[7] = Antiepileptic activity in male CF1 mice 4 hr after administration measured in neurological toxicity (Tox) test at a dose of 100 mg/kg; activity value is 0/4; type: functional, Mus musculus
[8] = Antiepileptic activity in male CF1 mice 1 hr after oral administration measured in maximum electroshock seizure(MES) test at a dose of 6 mg/kg (no. of animals treated /protected); activity value is 1/4; type: functional, Mus musculus
[9] = Antiepileptic activity in male CF1 mice 1 hr after oral administration measured in maximum electroshock seizure(MES) test at a dose of 6 mg/kg (no. of animals treated /protected); activity value is 2/4; type: functional, Mus musculus
[10] = Antiepileptic activity in male CF1 mice 0.50 hours after oral administration measured in neurological toxicity (Tox) test at a dose of 6 mg/kg (no. of animals treated /protected); activity value is 0/4; type: functional, Mus musculus
[11] = Antiepileptic activity in male CF1 mice 0.5 hr after oral administration measured in neurological toxicity (Tox) test at a dose of 10 mg/kg (no. of animals treated /protected); activity value is 0/4; type: functional, Mus musculus
[12] = Antiepileptic activity in male CF1 mice 4 hr after administration measured in neurological toxicity (Tox) test at a dose of 100 mg/kg (no. of animals treated /protected); activity value is 0/4; type: functional, Mus musculus
[13] = Antiepileptic activity in male CF1 mice 0.5 hr after oral administration measured in maximum electroshock seizure(MES) test at a dose of 6 mg/kg (no. of animals treated /protected); activity value is 3/4; type: functional, Mus musculus
Rattus norvegicus [14] = test: Average seizure score for the rat cornea 0.5 hr after peroral administration of 30 mg/kg of compound; type: functional; details: route oral; how it was run: as §1
[15] = Antiepileptic activity in male CF1 mice 0.25 hr after oral administration measured in neurological toxicity (Tox) test at a dose of 10 mg/kg (no. of animals treated /protected); activity value is 0/4; type: functional, Mus musculus
Rattus norvegicus [16] = test: Per oral dose (30 mg/Kg) reducing rat corneal kindling 0.5 hr after administration.; type: functional; how it was run: as §1

Row | SMILES | Activity [1] | Activity [2] | Activity [3] | Reduction (Rattus norvegicus [4]) [%] | Reduction (Rattus norvegicus [5]) [%] | ED50 [6] [mg/kg] | Activity [7] | Activity [8] | Activity [9] | Activity [10] | Activity [11] | Activity [12] | Activity [13] | Average seizure score (Rattus norvegicus [14]) | Activity [15] | Reduction (Rattus norvegicus [16]) [%]
1 | COC(=O)C1C(=O)C=C(NCc2ccccc2)CC1C (stereo unspecified) | 0 | 3 | 2 | 40 | 47 | > 500 | 0 |  |  |  |  |  |  |  |  | 
2 | COC(=O)C1C(=O)C=C(Nc2ccc(Cl)cc2)CC1C (stereo unspecified) |  |  |  |  |  |  |  | 1 | 2 | 0 | 0 | 0 | 3 | 3 | 0 | 40
